Measurements reported in ChEMBL document CHEMBL1629507, “Small molecule inhibitors of hantavirus infection” (Bioorg Med Chem Lett, 2010).
Activity calls are given as the source filed them. The rule behind the calls is not given here. Where a SMILES comes first, the peptide text is derived from it. Bridges are numbered along the chain shown (N, C = ends).

Assays:
Type in all cases: cell-based
[1] = biological target: T1, Integrin alpha-V/beta-3 (Homo sapiens) (UniProt P05106+P06756); experiment: Inhibition of human alphaVbeta3 receptor expressed in african green monkey Vero E6 cells assessed as inhibition of SNV infection in cells at 2 mM by immunofluorescent assay
Outline: (§1)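 Vero E6 cells (10^4/well, duplicate wells) were grown 24 h at 37 °C in MEM with 2.5% FBS. They were pretreated 1 h at 37 °C with small molecules (1 µM) or cyclic peptides (2 mM, in PBS pH 7.4). SNV strain SN77734 (500–1,000 FFU/ml) was then added for 1 h, then washed out. After 24–36 h, cells were fixed and stained with anti-SNV N plus FITC antibody, and foci counted. % inhibition is relative to untreated cells, normalized to ReoPro 80 µg/ml set as 80%; at least 4 replicates.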

[2] = biological target: T1, Integrin alpha-V/beta-3 (Homo sapiens); experiment: Inhibition of human […] alphaVbeta3 expressed in african green monkey Vero E6 cells assessed as inhibition of Andes CHI-7913 viral entry at 10 uM
[3] = biological target: T1, Integrin alpha-V/beta-3 (Homo sapiens); experiment: Inhibition of human […] alphaVbeta3 expressed in african green monkey Vero E6 cells assessed as inhibition of Hantaan 76/118 viral entry at 10 uM
[4] = biological target: T1, Integrin alpha-V/beta-3 (Homo sapiens); experiment: Inhibition of human […] alphaVbeta3 expressed in african green monkey Vero E6 cells assessed as inhibition of Andes CHI-7913 viral entry at 1 mM
[5] = biological target: T1, Integrin alpha-V/beta-3 (Homo sapiens); experiment: Inhibition of human […] alphaVbeta3 expressed in african green monkey Vero E6 cells assessed as inhibition of SNV SN77734 entry at 10 uM
[6] = biological target: T2, Integrin alpha-V/beta-1 (Homo sapiens) (UniProt P05556+P06756); experiment: Inhibition of human […] alphaVbeta1 expressed in african green monkey Vero E6 cells assessed as inhibition of PHV-1 entry at 1 mM
[7] = biological target: T1, Integrin alpha-V/beta-3 (Homo sapiens); experiment: Inhibition of human […] alphaVbeta3 expressed in african green monkey Vero E6 cells assessed as inhibition of SNV SN77734 entry at 1 mM
[8] = biological target: T1, Integrin alpha-V/beta-3 (Homo sapiens); experiment: Inhibition of human […] alphaVbeta3 expressed in african green monkey Vero E6 cells assessed as inhibition of Hantaan 76/118 viral entry at 1 mM
[9] = biological target: T2, Integrin alpha-V/beta-1 (Homo sapiens); experiment: Inhibition of human […] alphaVbeta1 expressed in african green monkey Vero E6 cells assessed as inhibition of PHV-1 entry at 10 uM
[10] = biological target: T1, Integrin alpha-V/beta-3 (Homo sapiens); experiment: Inhibition of human alphaVbeta3 receptor expressed in african green monkey Vero E6 cells assessed as inhibition of SNV infection in cells at 1 uM by immunofluorescent assay; outline: as §1
[11] = biological target: T1, Integrin alpha-V/beta-3 (Homo sapiens); experiment: Inhibition of human alphaVbeta3 receptor expressed in african green monkey Vero E6 cells assessed as inhibition of SNV infection in cells by immunofluorescent assay
Outline: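 SNV infection of Vero E6 cells in a dose-response format. Cells were pretreated 1 h at 37 °C with compound across a concentration range, then exposed to virus for 1 h, washed, and cultured 24–36 h. Infected foci were counted by anti-N immunofluorescence. Inhibition was taken relative to untreated cells and normalized to ReoPro. EC50 derived from curves; points are the mean and standard error of N = 4.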

Compound `CC(C)C[C@@H]1NC(=O)[C@H](CCC(N)=O)NC(=O)[C@H]([C@@H](C)O)NC(=O)[C@H](CCCCN)NC(=O)[C@H](C(C)C)NC(=O)[C@H](Cc2ccccc2)NC(=O)[C@@H]2CCCN2C(=O)[C@@H](N)CSSC[C@@H](C(=O)O)NC1=O` (H-CPFVKTQLC-OH; disulfide 1-9) has an inhibition [1] of 54.6%.
For `CC(C)[C@@H]1NC(=O)[C@H](Cc2ccccc2)NC(=O)[C@H]2CCCN2C(=O)[C@@H](N)CSSC[C@@H](C(=O)O)NC1=O`, the inhibition [2] was “Active”, the inhibition [3] was “Active” and the inhibition [4] was “Active”. For the same compound, the inhibition [1] was 53%, the inhibition [5] was “Active” and the inhibition [6] was “Active”. For the same compound, the inhibition [7] was “Active”, the inhibition [8] was “Active” and the inhibition [9] was “Active”.
For `O=C(NCc1cccs1)C(Cc1ccccc1)NS(=O)(=O)c1ccc2nsnc2c1` (racemic), the inhibition [2] was “Active”, the inhibition [10] was 29% and the inhibition [3] was “Active”. The inhibition [4] was “Active”, the inhibition [5] was “Active” and the inhibition [6] was “Active”. For the same compound, the inhibition [11] was “Dose-dependent effect”, the inhibition [7] was “Active” and the inhibition [8] was “Active”. For the same compound, the inhibition [9] was “Active”.
With `O=c1c(/C=N/Cc2ccco2)c(CSc2ccc(Cl)cc2)[nH]n1-c1nc2ccccc2s1` the inhibition [2] was “Active”, the inhibition [10] was 29% and the inhibition [3] was “Active”. The inhibition [4] was “Active”, the inhibition [5] was “Active” and the inhibition [6] was “Active”. The inhibition [11] was “Dose-dependent effect”, the inhibition [7] was “Active” and the inhibition [8] was “Active”. For the same compound, the inhibition [9] was “Active”.
`O=C(CSc1nc2ccsc2c(=O)n1-c1ccc(Cl)cc1)NCCc1ccc(Cl)cc1` was tested, and the inhibition [10] was 11.4%.
`CCC1CCCCN1CCNC(=O)C(Cc1ccccc1)NS(=O)(=O)c1ccc2nsnc2c1` (stereo not given) was tested, and the inhibition [10] was 0%.
Work on `COc1ccc(S(=O)(=O)NC(CC(=O)NCc2ccc3c(c2)OCO3)c2ccco2)cc1` (stereo not given) yielded an inhibition [10] of 0%.
Work on `CCOC(=O)c1sc2nc(SCC(=O)NCc3ccccc3)n(Cc3ccco3)c(=O)c2c1C` yielded an inhibition [10] of 25.9%.
`N#Cc1ccccc1OCC(=O)N/N=C/c1cc(Br)ccc1OC(=O)c1ccccc1` gave an inhibition [10] of 15%.
In the case of `O=C(NC1CCCc2ccccc21)C(Cc1ccccc1)NS(=O)(=O)c1cccc2nsnc12` (stereo not given), the inhibition [10] was 0%.
`C/C=C/C(=O)NC(=S)NNC(=O)C(Oc1ccccc1)Oc1ccccc1` was tested, and the inhibition [10] was 16.1%.
Work on `COc1ccc(CNC(=O)c2ccc3c(c2)N(Cc2ccccc2)C(=O)c2ccccc2S3)cc1` yielded an inhibition [10] of 22%.
`O=C(CSc1nc2ccccc2c(=O)n1Cc1ccc2c(c1)OCO2)NCc1ccco1` gave an inhibition [10] of 34.2%.
In the case of `COc1ccccc1CNC(=O)C(Cc1ccccc1)NS(=O)(=O)c1cccc2nsnc12` (stereo not given), the inhibition [10] was 4.8%.
For `O=C(Nc1ccccc1)C(Cc1ccccc1)NS(=O)(=O)c1cccc2cccnc12` (stereo not given), the inhibition [10] was 0%.
For `Cc1ccc(S(=O)(=O)N2CCN(C(=O)CSc3nnc(C)c(=O)[nH]3)C2c2ccccc2)cc1` (stereo not given), the inhibition [10] was 4%.
In the case of `O=C(NCC1COc2ccccc2O1)C(Cc1ccccc1)NS(=O)(=O)c1ccc2nsnc2c1` (stereo not given), the inhibition [10] was 20%.
`O=C(NCc1ccc2c(c1)OCO2)C(Cc1ccccc1)NS(=O)(=O)c1cccc2nsnc12` (stereo not given) was tested, and the inhibition [10] was 0%.
In the case of `O=C(NCc1ccc2c(c1)OCO2)C(Cc1ccccc1)NS(=O)(=O)c1cccc2cccnc12` (racemic), the inhibition [2] was “Active”, the inhibition [10] was 46.5% and the inhibition [3] was “Active”. For the same compound, the inhibition [4] was “Active”, the inhibition [5] was “Active” and the inhibition [6] was “Active”. For the same compound, the inhibition [11] was “Dose-dependent effect”, the inhibition [7] was “Active” and the inhibition [8] was “Active”. The inhibition [9] was “Active”.
For `Cc1ccc(Cl)cc1NC(=O)C(Cc1ccccc1)NS(=O)(=O)c1cccc2cccnc12` (stereo not given), the inhibition [10] was 14%.
Compound `O=C(NCc1ccccc1)C(Cc1ccccc1)NS(=O)(=O)c1cccc2cccnc12` (stereo not given) has an inhibition [10] of 11.2%.
For `CC(C)c1ccc(S(=O)(=O)c2nnn3c2nc(NC(C)c2ccccc2)c2sccc23)cc1` (stereo not given), the inhibition [10] was 8%.
Work on `CCCN(CCC)CCNC(=O)C(Cc1ccccc1)NS(=O)(=O)c1cccc2nsnc12` (stereo not given) yielded an inhibition [10] of 34%.
Work on `O=C(NCCc1ccccc1)C(Cc1ccccc1)NS(=O)(=O)c1cccc2nsnc12` (stereo not given) yielded an inhibition [10] of 0%.
`O=C(NC(C(=O)N/N=C/c1ccco1)c1nnc(O)c2ccccc12)c1ccccc1` (stereo not given) showed an inhibition [10] of 33%.
Compound `COc1ccc(CCNC(=O)CN(CCc2ccccc2)S(=O)(=O)c2ccccc2)cc1OC` has an inhibition [10] of 15.2%.
With `CCN(CCNC(=O)C(Cc1ccccc1)NS(=O)(=O)c1cccc2nsnc12)c1ccccc1` (stereo not given) the inhibition [10] was 8%.
`Cc1ccc(CNC(=O)C(Cc2ccccc2)NS(=O)(=O)c2cccc3cccnc23)cc1` (stereo not given) gave an inhibition [10] of 0%.
With `Cc1cc(NC(=O)C(Cc2ccccc2)NS(=O)(=O)c2cccc3cccnc23)no1` (stereo not given) the inhibition [10] was 9.6%.
With `O=C(CCCn1c(=O)c2sccc2n(Cc2ccc(F)cc2Cl)c1=O)NCc1ccco1` the inhibition [10] was 12.2%.
